From ChEMBL document CHEMBL1124794, “Synthesis, chemistry, and antineoplastic activity of alpha-halopyridinium salts: potential pyridone prodrugs of acylated vinylogous carbinolamine tumor inhibitors” (J Med Chem, 1990)
Values joined by “and” are separate entries in the source; they are usually repeats but may differ in a detail not shown here. Equal entries are not always repeated.

Legend:
[1] = test system: P388; test: In vivo activity against P388 Lymphocytic Leukemia in CD2F1 mice at the dose of 100 mg/kg, activity expressed as body weight difference; type: functional, Mus musculus
How it was run: (§1)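 CD2F1 mice were inoculated with ascitic fluid holding ca. 10^6 P388 cells. Drug was given daily from 24 h after inoculation, from solutions or suspensions made fresh each day, some as a saline suspension. TDS is survivors/initial animals on day 5. BWD is body weight on day 5 minus day 1. %T/C compares median survival of treated and control mice.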

[2] = Half life at the ionic strength 1.0 M NaCl; type: ADME
How it was run: (§2)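 Pyridinium salt in 0.02 M phosphate buffer, pH 7.4, 25 °C, with NaCl varied 0.10–1.0 M. Loss of the pyridinium chromophore's UV absorbance maximum (conversion to pyridone) followed over time. Pseudo-first-order kobs and half-life derived from that decay.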

[3] = test system: MX1; test: In vivo activity against murine MX-1 tumor system at the dose of 75 mg/kg, activity expressed as body weight difference.; type: functional, Mus musculus
[4] = In vivo activity against murine M5076 tumor system at the dose of 25 mg/kg, activity expressed as body weight difference; type: functional, Mus musculus
How it was run: (§3)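 M5076: ascitic fluid with ca. 10^6 cells inoculated ip into CD2F1 mice. Dosing started 24 h after inoculation and was then given every 4 days for four doses in total, from solutions or suspensions made fresh each day. Toxicity day survivors were scored on day 5. Body weight difference is day 14 minus day 1. %T/C is based on median survival time versus controls.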

[5] = Half life at the buffer concentration of 0.05 M.; type: ADME
[6] = In vivo activity against murine M5076 tumor system at the dose of 50 mg/kg, activity expressed as KE; type: functional, Mus musculus
[7] = test system: P388; test: In vivo activity against P388 Lymphocytic Leukemia in CD2F1 mice at the dose of 12.5 mg/kg, activity expressed as TDS; 6/6; type: functional, Mus musculus; how it was run: as §1
[8] = test system: P388; test: In vivo activity against P388 Lymphocytic Leukemia in CD2F1 mice at the dose of 25 mg/kg, activity expressed as TDS; 6/6; type: functional, Mus musculus; how it was run: as §1
[9] = test system: L1210; test: In vivo activity against murine L1210 tumor system at the dose of 25 mg/kg, activity expressed as body weight difference; type: functional, Mus musculus
How it was run: as §3, with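 “L1210 lymphocytic leukemia:” for “M5076:”, “injected” for “inoculated”, “repeated daily” for “then given every 4 days”, “five” for “four”, “5” for “14”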

[10] = test system: L1210; test: In vivo activity against murine L1210 tumor system at the dose of 50 mg/kg, activity expressed as TDS; 5/6; type: functional, Mus musculus
How it was run: as §3, with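 “L1210 lymphocytic leukemia:” for “M5076:”, “injected” for “inoculated”, “repeated daily” for “then given every 4 days”, “five” for “four”, “5” for “14”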

[11] = In vivo activity against murine M5076 tumor system at the dose of 50 mg/kg, activity expressed as TDS; 10/10; type: functional, Mus musculus
[12] = test system: P388; test: In vivo activity against P388 Lymphocytic Leukemia in CD2F1 mice at the dose of mg/kg, activity expressed as KE; type: functional, Mus musculus
[13] = In vivo activity against murine M5076 tumor system at the dose of 25 mg/kg, activity expressed as KE; type: functional, Mus musculus; how it was run: as §3
[14] = test system: P388; test: In vivo activity against P388 Lymphocytic Leukemia in CD2F1 mice at the dose of 12.5 mg/kg, activity expressed as % T/C; type: functional, Mus musculus; how it was run: as §1
[15] = Half life at the pH 8.0; type: ADME; conditions: buffer
[16] = test system: P388; test: In vivo activity against P388 Lymphocytic Leukemia in CD2F1 mice at the dose of 50 mg/kg, activity expressed as % T/C; type: functional, Mus musculus; how it was run: as §1
[17] = Half life at the pH 7.4; type: ADME; conditions: buffer
[18] = Effect of pH on the hydrolysis of pyridinium Moity in 0.05 M buffer concentration at the pH 6.5; type: ADME
How it was run: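 Pyridinium salt in 0.05 M phosphate buffer, pH 6.0–8.0 (set by pH meter), ionic strength 0.25 M, 25 °C. Decrease in the pyridinium UV absorbance maximum followed over time to give pseudo-first-order kobs and half-life.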

[19] = Effect of Ionic strength (0.25 M NaCl)on the hydrolysis of pyridinium Moity in 0.02 M buffer concentration, pH 7.4,25 degree C; type: ADME; how it was run: as §2
[20] = test system: P388; test: In vivo activity against P388 Lymphocytic Leukemia in CD2F1 mice at the dose of 25 mg/kg, activity expressed as % T/C; type: functional, Mus musculus; how it was run: as §1
[21] = test system: P388; test: In vivo activity against P388 Lymphocytic Leukemia in CD2F1 mice at the dose of 50 mg/kg, activity expressed as KE; type: functional, Mus musculus
[22] = Effect of phosphate buffer on the hydrolysis of alpha Fluoropyridinium Moity at the concentration of 0.05M, pH 8.0,25degree C; type: ADME
How it was run: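 α-Fluoropyridinium hydrolysis to pyridone in phosphate buffer at 0.02, 0.05 or 0.10 M, pH 6.5 or 8.0, ionic strength […] °C. Pyridinium UV absorbance maximum followed with time to give pseudo-first-order kobs and half-life.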

[23] = test system: P388; test: In vivo activity against P388 Lymphocytic Leukemia in CD2F1 mice at the dose of 50 mg/kg, activity expressed as TDS; 6/6; type: functional, Mus musculus; how it was run: as §1
[24] = Half life at the pH 6.0; type: ADME; conditions: buffer
How it was run: (§4)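 Bis-carbamate in acetonitrile–water (1:1; buffer added to a 0.5 mg/mL acetonitrile solution), 0.05 M buffer, ionic strength 0.136 (KCl), 25 ± 0.1 °C. Buffers: phosphate pH 2.0; citrate pH 3.0–3.5; succinate pH 4.0; acetate pH 5.0; phosphate pH 6.0–8.0; borate pH 9.0; carbonate pH 10.0. HPLC bis-carbamate peak-area loss, ln(area0/areat) vs time slope = kobs. Duplicates averaged.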

[25] = test system: P388; test: In vivo activity against P388 Lymphocytic Leukemia in CD2F1 mice at the dose of 12.5 mg/kg, activity expressed as KE; type: functional, Mus musculus
[26] = Half life at the ionic strength; type: ADME
[27] = test system: P388; test: In vivo activity against P388 Lymphocytic Leukemia in CD2F1 mice at the dose of 200 mg/kg, activity expressed as TDS; 6/6; type: functional, Mus musculus; how it was run: as §1
[28] = test system: P388; test: In vivo activity against P388 Lymphocytic Leukemia in CD2F1 mice at the dose of 25 mg/kg, activity expressed as body weight difference; T-C; type: functional, Mus musculus; how it was run: as §1
[29] = Effect of phosphate buffer on carbamate hydrolysis in acetonitrile-water at the concentration of 0.05 M on pH 7.4, 25 degree C.
How it was run: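 Bis-carbamate in acetonitrile–water (1:1), 25 ± 0.1 °C. Citrate buffer at pH 3.0 or phosphate buffer at pH 7.4, at 0.01, 0.025 or 0.05 M, ionic strength 0.136 (KCl). Kinetics followed by HPLC as the decrease in bis-carbamate peak area. The regression slope of ln(area0/areat) vs time gave pseudo-first-order kobs. Duplicates averaged.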

[30] = In vivo activity against murine M5076 tumor system at the dose of 100 mg/kg, activity expressed as body weight difference; T-C; type: functional, Mus musculus; how it was run: as §3
[31] = test system: L1210; test: In vivo activity against murine L1210 tumor system at the dose of 60 mg/kg, activity expressed as KE; type: functional, Mus musculus
How it was run: as §3, with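 “L1210 lymphocytic leukemia:” for “M5076:”, “injected” for “inoculated”, “repeated daily” for “then given every 4 days”, “five” for “four”, “5” for “14”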

[32] = test system: L1210; test: In vivo activity against murine L1210 tumor system at the dose of 166.7 mg/kg, activity expressed as body weight difference; T-C; type: functional, Mus musculus
How it was run: as §3, with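 “L1210 lymphocytic leukemia:” for “M5076:”, “injected” for “inoculated”, “repeated daily” for “then given every 4 days”, “five” for “four”, “5” for “14”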

[33] = Half life at the pH 5.0; type: ADME; conditions: buffer; how it was run: as §4

half-life [5] [min] | half-life [15] [min] | half-life [17] [min] | half-life [24] [min] | SMILES | TDS [7] | TDS [8] | T/C [14] [%] | T/C [16] [%] | T/C [20] [%] | KE [21] | TDS [23] | KE [25] | further results
34.6 | 13.3 | 20.5 | 158 | CC(C)NC(=O)OCc1c(COC(=O)NC(C)C)c(-c2cc[n+](C)c(F)c2)n2c1CCC2.[I-] | 6 | 6 | 149 | 157 | 141 | 1.32 | 6 | 0.75 | BWD [1]: -7.6 g; half-life [2]: 99.1 min; BWD [3]: 0.2 g; BWD [4]: 0.4 g; KE [6]: -1.59; BWD [9]: 0.6 g; TDS [10]: 5; TDS [11]: 10; KE [12]: 1.25; KE [13]: -1.98; K obs [18]: 0.0153 min⁻¹; K obs [19]: 0.02 min⁻¹; K obs [22]: 0.02 min⁻¹
53.5 | 54.1 | 53.5 | 51.4 | CC(C)NC(=O)OCc1c(COC(=O)NC(C)C)c(-c2ccn(C)c(=O)c2)n2c1CCC2 | 6 | 6 | 116 | 132 | 130 | -0.38 | 6 | -1.39 | T1/2 [26]: 55.89 min and 86.65 min; half-life [26]: 53.5 min; TDS [27]: 6; BWD [28]: -0.6 g; k obs [29]: 0.000217 s⁻¹; BWD [30]: -1.3 g; KE [31]: -0.5; BWD [32]: -3.8 g; half-life [33]: 50 min
